Data set [1] concerns hiPSC-CMs. The data set is described as follows: Myocardial cell activity. The conditions noted are these: concentration relative to ETPC. Format: cell-based, human. In short, it runs like this:
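Human iPSC-derived cardiomyocytes (mostly ventricular; four batches) were grown 14-21 days on fibronectin-coated impedance/field-potential sensor plates at 37°C, 5% CO2. The medium was changed on dosing day, and test compound was added 3-4 h later, with 0.1% DMSO as control. Reads were taken every 30 min for 2 h, then every 2 h for >24 h. There were 3-4 concentrations, triplicate wells each. Ampl and BPM were normalized to pre-dose values.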

The conditions of data set [2]: after intravenous administration; cited from earlier work.
Data set [3] concerns hiPSC-CMs. The data set is described as follows: Field potential. The format is cell-based, human.
The conditions of data set [4]: ref 21 (Blinova et al); cited from earlier work.

SMILES strings stand for the structures. Entries after “also recorded” stand apart in the source; their conditions may differ.

As for `CCCCc1oc2ccccc2c1C(=O)c1cc(I)c(OCCN(CC)CC)c(I)c1` [Amiodarone], in data set [1], the “Effect on Ampl (cell activity / cell viability)” value is “decreased the cell activity of cardiomyocytes at concentrations greater than ETPC” and the “Effect on BPM (beats per minute)” value is “decreased BPM at a concentration greater than ETPC”. Besides, in data set [2], the TdP incidence was ~ 15%.

Regarding `CC(C)COCC(CN(Cc1ccccc1)c1ccccc1)N1CCCC1` (stereo not drawn) [Bepridil], in data set [3], the “Arrhythmia-like waveforms (in words)” value is listed as “induce arrhythmia-like waveforms” and the “Concentration at which arrhythmia-like waveforms were observed” value is 312.5 times of the ETPC. Also, the “FPDc prolongation (in words)” value in data set [3] (concentration relative to ETPC) is reported as “not induce FPDc prolongation; also recorded: no FPDc prolongation was observed”. In data set [4], the “Predicted risk, LR model of Blinova et al” value is “low-risk”.

As to `Cc1nc2n(c(=O)c1CCN1CCC(c3noc4cc(F)ccc34)CC1)CCCC2` [Risperidone], in data set [3], the “Arrhythmia-like waveforms (in words)” value is on record as “caused arrhythmia-like waveforms” and the “Concentration at which arrhythmia-like waveforms were observed” value is reported as 555.6 times of the ETPC. In data set [1], the “Effect on Ampl (cell activity / cell viability)” value is reported as “decreased the activity of cardiomyocytes at a concentration higher than ETPC” and the “Effect on BPM (beats per minute)” value was “decrease BPM”. Further, the “Predicted risk, LR model of Blinova et al” value in data set [4] was “low-risk”.

Values taken from publication PMC9780517 (Experimental and Therapeutic Medicine, 2022).
